Reference: paper PMC4243704 (European journal of pharmaceutics and biopharmaceutics : …, 2013)
Where two headings read alike, the source gives them in different places.

Key:
Thymidine phosphorylase = target: T1, Thymidine phosphorylase (Homo sapiens, UniProt P19971); experiment: Stability toward thymidine phosphorylase; type: in vitro ADME
T1 sequence (P19971 11-482): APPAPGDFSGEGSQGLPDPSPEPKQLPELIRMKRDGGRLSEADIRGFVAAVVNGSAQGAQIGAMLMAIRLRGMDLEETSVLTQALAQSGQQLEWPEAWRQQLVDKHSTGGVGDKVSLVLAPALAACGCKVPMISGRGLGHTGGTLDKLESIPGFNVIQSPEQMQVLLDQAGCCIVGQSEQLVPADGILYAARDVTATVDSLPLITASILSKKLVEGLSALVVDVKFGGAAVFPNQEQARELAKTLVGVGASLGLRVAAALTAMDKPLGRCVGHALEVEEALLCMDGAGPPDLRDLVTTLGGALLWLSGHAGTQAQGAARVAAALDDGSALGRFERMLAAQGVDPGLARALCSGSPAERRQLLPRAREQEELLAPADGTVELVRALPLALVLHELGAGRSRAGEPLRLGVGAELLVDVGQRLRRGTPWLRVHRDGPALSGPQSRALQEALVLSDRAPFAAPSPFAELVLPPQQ

[1] = Enzymatic stability in AsPC-1 cell homogenates; type: in vitro ADME; conditions: for AsPC-1 cell homogenates t1/2: 500 μg/mL protein, 37 °C; for Stability in cell homogenate, D-prodrug relative to L-prodrug: AsPC-1 cell homogenates (assigned from Table 2 ratios)
AsPC-1 cells [2] = experiment: Uptake study in AsPC-1 cells; type: cell-based; conditions: for Cytosine (%) of species found in cells / Gemcitabine (%) of species found in cells / Prodrug (%) of species found in cells: AsPC-1 uptake, 100 μM, 1 h; for Uptake amount, D-prodrug relative to L-prodrug (higher): 100 μM drug solution
AsPC-1 cells [3] = experiment: Cell proliferation assay; type: cell-based
In short: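 AsPC-1 cells seeded at 125,000/well and grown 24 h in RPMI-1640 + 10% FBS, then washed with pH 6.0 uptake buffer. Test compound 2-fold serially diluted (5 to 0.078 mmol/L) in that buffer and applied for 2 h at 37 °C; buffer alone served as 100% viability. After washing, 24 h recovery in medium. XTT/phenazine methosulfate read at 450 nm; GI50 from nonlinear fitting.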

mouse jejunum = experiment: In situ single-pass intestinal perfusion in mice
[4] = Chemical stability in simulated intestinal fluid; type: physicochemical; conditions: for SIF (pH 6.5) t1/2: 37 °C
In short: (§1)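 Incubated in simulated gastric fluid (pH 1.2) or simulated intestinal fluid at 37 °C. Remaining prodrug measured over time by reverse-phase C18 HPLC (0.1% TFA water/acetonitrile gradient). t1/2 estimated by linear regression of pseudo-first-order plots of prodrug concentration vs time.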

[5] = Chemical stability in pH 7.4 phosphate buffer; type: physicochemical; conditions: for Buffer pH 7.4 t1/2: phosphate buffer pH 7.4, 37 °C
In short: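 Non-enzymatic hydrolysis in 10 mmol/L phosphate buffer pH 7.4, triplicate wells, 37 °C up to 120 min. Aliquots quenched in acetonitrile with 0.1% TFA, filtered, and run on reverse-phase C18 HPLC (TFA water/acetonitrile gradient). t1/2 from linear regression of pseudo-first-order plots of prodrug concentration vs time.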

Caco-2 cells = experiment: Uptake study in Caco-2 cells; type: cell-based; conditions: for Cytosine (%) of species found in cells / Gemcitabine (%) of species found in cells / Prodrug (%) of species found in cells: Caco-2 uptake without Gly-Pro, 1 h
[6] = Enzymatic stability in Caco-2 cell homogenates; type: in vitro ADME; conditions: for Caco-2 cell homogenates t1/2: 500 μg/mL protein, 37 °C; for Stability in cell homogenate, D-prodrug relative to L-prodrug: Caco-2 cell homogenates (assigned from Table 2 ratios)
[7] = Chemical stability in simulated gastric fluid; type: physicochemical; conditions: for SGF t1/2: SGF pH 1.2, 37 °C
In short: as §1

Microsomal stability = type: in vitro ADME, human; conditions: for Human liver microsome t1/2: 500 μg/mL microsomal protein, NADPH, 37 °C
[8] = for Concentration in plasma, D-prodrug relative to L-prodrug (higher): mouse plasma after in situ perfusion, prodrug plus metabolites
Caco-2 monolayer = experiment: Caco-2 cell monolayer permeability, apical-to-basolateral; type: in vitro ADME
In short: (§2)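 Caco-2 cells grown 21–24 days on collagen-coated PTFE inserts, TEER 550–600 Ω cm2. Apical MES (pH 6.0) and basolateral HEPES (pH 7.4) buffers, preincubated 15 min at 37 °C. 0.1 mM test compound in apical MES, ±10 mM Gly-Pro. Receiver sampled at 15–120 min at 37 °C with buffer replacement. Samples acidified with 0.1% TFA and analysed by HPLC.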

[9] = as above; type: in vitro ADME; conditions: human, Caco-2
In short: as §2

[10] = In situ single-pass intestinal perfusion in mice; conditions: female, BALB/c, mouse, other: in situ single-pass intestinal (jejunal) perfusion, pH 6
[11] = read-out: GI50 AsPC-1, 2 h exposure at pH 6.0, 24 h recovery, XTT

Compound | Thymidine phosphorylase t1/2 (Thymidine phosphorylase) [min] | AsPC-1 cell homogenates t1/2 [1] [min] | Cytosine (%) of species found in cells (AsPC-1 cells [2]) [%] | Gemcitabine (%) of species found in cells (AsPC-1 cells [2]) [%] | Prodrug (%) of species found in cells (AsPC-1 cells [2]) [%] | GI50 (AsPC-1 cells [3]; [11]) [mM] | SIF (pH 6.5) t1/2 [4] [min] | Buffer pH 7.4 t1/2 [5] [min] | Cytosine (%) of species found in cells (Caco-2 cells) [%] | Gemcitabine (%) of species found in cells (Caco-2 cells) [%] | Prodrug (%) of species found in cells (Caco-2 cells) [%] | Caco-2 cell homogenates t1/2 [6] [min] | SGF t1/2 [7] [min] | Human liver microsome t1/2 (Microsomal stability) [min] | Stability in cell homogenate, D-prodrug relative to L-prodrug [1] [fold] | Concentration in plasma, D-prodrug relative to L-prodrug (higher) [8] [fold] | Uptake amount, D-prodrug relative to L-prodrug (higher) (AsPC-1 cells [2]; AsPC-1 cells) [fold] | Uptake amount, D-prodrug lower than L-prodrug (Caco-2 cells; Caco-2 cells) [%] | Stability in cell homogenate, D-prodrug relative to L-prodrug [6] [fold] | also measured
5′-L-Valyl-gemcitabine | >120 | 13.8 ± 3.3 | 20 | 11 | 69 | 2 ± 0.8 | >120 | >120 | 0 | 15 | 85 | 19.5 ± 1.9 | >120 | 27.8 ± 13.6 | – | – | – | – | – | Membrane permeability, L-prodrug better than D-prodrug (mouse jejunum; mouse in situ perfusion): 87%
Nc1ccn([C@@H]2O[C@H](COC(=O)[C@H](N)Cc3ccccc3)[C@@H](O)C2(F)F)c(=O)n1 [5′-D-Phenylalanyl-gemcitabine] | >120 | 63.9 ± 11.2 | 1 | 87 | 12 | 5.6 ± 1.1 | >120 | >120 | 0 | 31 | 69 | 21.7 ± 0.2 | >120 | 6.6 ± 1.3 | 9.4 | 2.0 | 3.3 | 70 | 10.9 | Uptake enhancement relative to gemcitabine (AsPC-1 cells [2]; AsPC-1 cells, lower concentration (50 μM)): did not show the enhancement of uptake; Stability in human liver microsomes, D-prodrug relative to L-prodrug (Microsomal stability): 3.7 fold
CC(C)[C@@H](N)C(=O)OC[C@H]1O[C@@H](n2ccc(N)nc2=O)C(F)(F)[C@@H]1O [5′-D-Valyl-gemcitabine] | >120 | 87.2 ± 13.5 | 4 | 77 | 19 | 2.2 ± 0.9 | >120 | >120 | 0 | 10 | 90 | 42.0 ± 17.5 | >120 | 19.5 ± 4.4 | 6.3 | 2.3 | 3.1 | 46 | 2.2 | Prodrug concentration in blood ([8]; after in situ perfusion of mouse small intestine): highest; Dose linearity of uptake (AsPC-1 cells [2]; AsPC-1 cells, 50 μM vs 100 μM): exhibited the dose linearity
Nc1ccn([C@@H]2O[C@H](COC(=O)[C@@H](N)Cc3ccccc3)[C@@H](O)C2(F)F)c(=O)n1 [5′-L-Phenylalanyl-gemcitabine] | 31.9 ± 5.0 | 6.8 ± 2.0 | 10 | 84 | 6 | 4.3 ± 1.5 | >120 | >120 | 0 | 18 | 82 | 2.0 ± 0.3 | >120 | 1.8 ± 0.2 | – | – | – | – | – | –
Nc1ccn([C@@H]2O[C@H](CO)[C@@H](O)C2(F)F)c(=O)n1 [Gemcitabine, reference compound] | – | – | – | 90 | – | – | – | – | – | 50 | – | – | – | – | – | – | – | – | – | Difference in membrane permeability with and without 10 mM Gly-Pro (Caco-2 monolayer; Caco-2 monolayers): did not exhibit the difference; Species detected in the basolateral receiver compartment (Caco-2 monolayer; following transport across Caco-2 monolayers): only cytosine; Papp at 2 h, 0.1 mM [9]: 1 ± 0.2 ×10⁻⁶ cm/s; Resistance against thymidine phosphorylase (words) (Thymidine phosphorylase): rapidly cleaved; Resistance against thymidine phosphorylase (words) (Thymidine phosphorylase; listed as gemcitabine): did not display the resistance; half-life (Thymidine phosphorylase; thymidine phosphorylase, pH 7.4): 6 ± 1.8 min; half-life ([1]; human, AsPC-1 cell homogenates, pH 7.4): 33.7 ± 14.5 min; GI50 (AsPC-1 cells [3]; Homo sapiens, ASPC1, pH 6, read-out: GI50 AsPC-1): 10.2 ± 1.6 mM; Peff, mouse perfusion (mouse jejunum; mouse jejunum, 100 μM, pH 6.0): 2.0 ± 0.2 ×10^−5 cm/s; Papp at 90 min, 100 μM [10]: 2 ×10⁻⁶ cm/s; Degradation in SIF [4]: no significant degradation; half-life ([4]; simulated intestinal fluid (SIF), pH 6.5): > 120 min; Degradation in pH 7.4 phosphate buffer ([5]; pH 7.4): no significant degradation; half-life ([5]; phosphate buffer, pH 7.4): > 120 min; Difference in uptake amount with and without 10 mM Gly-Pro (Caco-2 cells; Caco-2 cells): did not exhibit the difference; half-life ([6]; human, Caco-2, pH 7.4): 105 ± 6.1 min; Degradation in SGF [7]: no significant degradation; half-life ([7]; simulated gastric fluid (SGF), pH 1.2): > 120 min; half-life (Microsomal stability; human, human liver microsomes, pH 7.4): 45.3 ± 3.3 min
